Results reported in ChEMBL document CHEMBL4330087, “Synthesis, antimicrobial activity, attenuation of aminoglycoside resistance in MRSA, and ribosomal A-site binding of pyrene-neomycin conjugates” (Eur J Med Chem, 2019).
Converted amounts (≈) assume the structure as drawn. The source made the active and inactive calls. The rule behind the calls is not given here.

Assays:
Homo sapiens = species: Homo sapiens; test: Displacement of F-NEO from human mitochondrial rRNA-A site C1410U mutant after 10 to 20 mins by fluorescence assay relative to NEO; parameters: concentration or dose not given beside the values
Summary of the method: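 100 nM F-NEO:A-site complex in 10 mM HEPES, 50 mM NaCl, 0.04 mM EDTA, pH 7.0, mixed with ligand and incubated 10-20 min at room temperature. Fluorescence read at ex 485/em 525 nm, in duplicate. Percent binding was computed from the intensities of ligand-treated complex, complex without ligand, and complex with neomycin.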

Streptococcus pyogenes [1] = test: Antibacterial activity against NEO-resistant Streptococcus pyogenes C203 at 6.25 uM after 15 to 20 hrs by CLSI protocol based microdilution assay relative to control; format: functional
Summary of the method: (§1)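 Exponential-phase cultures were exposed to 6.25 μM compound in duplicate with neomycin as reference, at 37 °C in a humidified incubator for 15-20 h. Broth and culture controls received sterile water with 1% DMSO. Percent growth inhibition was calculated against the growth and background controls.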

Escherichia coli [2] = test: Antibacterial activity against multidrug-resistant Escherichia coli H4H at 6.25 uM after 15 to 20 hrs by CLSI protocol based microdilution assay relative to control; format: functional; summary of the method: as §1
Staphylococcus aureus [3] = test: Antibacterial activity against NEO-sensitive Staphylococcus aureus C2 after 15 to 20 hrs by CLSI protocol based microdilution assay; format: functional
Summary of the method: (§2)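 CLSI broth microdilution MIC in triplicate on exponential-phase cells, ~3×10^5 cells per mL in cation-adjusted Mueller-Hinton broth. Compound was added from 10× stocks in 10% DMSO as serial 2-fold dilutions, final 50 to 0.78 μM. Plates were incubated at 37 °C, humidified, 15-20 h. Growth was read as absorbance at 595 nm, and percent inhibition was averaged over triplicates.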

Staphylococcus aureus [4] = test: Antibacterial activity against NEO-sensitive Staphylococcus aureus C1 after 15 to 20 hrs by CLSI protocol based microdilution assay; format: functional; summary of the method: as §2
Staphylococcus aureus [5] = test: Antibacterial activity against NEO-sensitive Staphylococcus aureus NRS77 after 15 to 20 hrs by CLSI protocol based microdilution assay; format: functional; summary of the method: as §2
Staphylococcus aureus [6] = test: Antibacterial activity against NEO-sensitive Staphylococcus aureus 6538 after 15 to 20 hrs by CLSI protocol based microdilution assay; format: functional; summary of the method: as §2
[7] = Toxicity in Caenorhabditis elegans infected with methicillin-resistant Staphylococcus aureus assessed as effect on nematode larvae viability by measuring decrease in formazan production at 6.25 to 50 uM after 24 hrs by MTT assay relative to control
[8] = Toxicity in Caenorhabditis elegans infected with methicillin-resistant Staphylococcus aureus assessed as effect on nematode larvae viability by measuring decrease in formazan production at 3.13 to 1.56 uM after 24 hrs by MTT assay
Escherichia coli [9] = test: Antibacterial activity against Escherichia coli O157:H7 at 6.25 uM after 15 to 20 hrs by CLSI protocol based microdilution assay relative to control; format: functional; summary of the method: as §1
Ribosomal RNA A-site [10] = test: Binding affinity to rRNA-A site in Escherichia coli S30 extract assessed as inhibition of protein translation after 20 mins; format: nucleic-acid assay
Ribosomal RNA A-site [11] = test: Binding affinity to rRNA-A site in human MDA-MB-231 cells assessed as inhibition of protein translation; format: cell-based
Staphylococcus aureus [12] = test: Antibacterial activity against NEO-sensitive Staphylococcus aureus harboring NorA mutant after 15 to 20 hrs by CLSI protocol based microdilution assay; format: functional
Summary of the method: (§3)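 CLSI broth microdilution on exponential-phase bacteria at ~3×10^5 cells/mL in cation-adjusted Mueller-Hinton broth. Serial 2-fold dilutions gave final concentrations of 50 to 0.78 μM; compound stocks were 10× in 10% DMSO. Incubated at 37 °C for 15-20 h, growth read at A595. Percent inhibition averaged over triplicates; MIC in μM.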

[13] = tested on: Staphylococcus epidermidis; test: Antibacterial activity against NEO-sensitive Staphylococcus epidermidis 12384 after 15 to 20 hrs by CLSI protocol based microdilution assay; format: functional; summary of the method: as §3
Staphylococcus aureus [14] = test: Antibacterial activity against methicillin-resistant Staphylococcus aureus A960649 after 15 to 20 hrs by CLSI protocol based microdilution assay; format: functional; summary of the method: as §3
Staphylococcus aureus [15] = test: Antibacterial activity against methicillin-resistant Staphylococcus aureus SU-5 after 15 to 20 hrs by CLSI protocol based microdilution assay; format: functional; summary of the method: as §3
Staphylococcus aureus [16] = test: Antibacterial activity against methicillin-resistant Staphylococcus aureus M0602 after 15 to 20 hrs by CLSI protocol based microdilution assay; format: functional; summary of the method: as §3
Streptococcus pyogenes [17] = test: Antibacterial activity against NEO-resistant Streptococcus pyogenes C203 after 15 to 20 hrs by CLSI protocol based microdilution assay; format: functional; summary of the method: as §3
Bacillus anthracis = test: Antibacterial activity against NEO-sensitive Bacillus anthracis BA852 after 15 to 20 hrs by CLSI protocol based microdilution assay; format: functional; summary of the method: as §3
[18] = tested on: Mycolicibacterium smegmatis; test: Antibacterial activity against NEO-sensitive Mycobacterium smegmatis after 15 to 20 hrs by CLSI protocol based microdilution assay; format: functional; summary of the method: as §3
Escherichia coli [19] = test: Antibacterial activity against NEO-sensitive Escherichia coli ATCC 25922 after 15 to 20 hrs by CLSI protocol based microdilution assay; format: functional; summary of the method: as §3
Escherichia coli [20] = test: Antibacterial activity against NEO-sensitive Escherichia coli harboring TolC mutant after 15 to 20 hrs by CLSI protocol based microdilution assay; format: functional; summary of the method: as §3
Escherichia coli [21] = test: Antibacterial activity against multidrug-resistant Escherichia coli H4H after 15 to 20 hrs by CLSI protocol based microdilution assay; format: functional; summary of the method: as §3
Staphylococcus aureus [22] = test: Antibacterial activity against NEO-sensitive Staphylococcus aureus 25923 after 15 to 20 hrs by CLSI protocol based microdilution assay; format: functional; summary of the method: as §3
Staphylococcus aureus [23] = test: Antibacterial activity against methicillin-resistant Staphylococcus aureus 33591 after 15 to 20 hrs by CLSI protocol based microdilution assay; format: functional; summary of the method: as §3

Compound | inhibition (Homo sapiens) [%] | Activity (Streptococcus pyogenes [1]) | Activity (Escherichia coli [2]) | MIC (Staphylococcus aureus [3]) [µM] | MIC (Staphylococcus aureus [4]) [µM] | MIC (Staphylococcus aureus [5]) [µM] | Activity (Escherichia coli [9]) [%] | IC50 (Ribosomal RNA A-site [10]) [nM] | IC50 (Ribosomal RNA A-site [11]) [nM] | MIC (Staphylococcus aureus [12]) [µM] | MIC [13] [µM] | MIC (Staphylococcus aureus [14]) [µM] | MIC (Staphylococcus aureus [15]) [µM] | MIC (Staphylococcus aureus [16]) [µM] | MIC (Streptococcus pyogenes [17]) | MIC (Bacillus anthracis) [µM] | MIC [18] [µM] | MIC (Escherichia coli [19]) [µM] | MIC (Escherichia coli [20]) [µM] | MIC (Escherichia coli [21]) [µM] | other results
NC[C@@H]1O[C@H](O[C@H]2[C@@H](O)[C@H](O[C@@H]3[C@@H](O)[C@H](N)C[C@H](N)[C@H]3O[C@H]3O[C@H](CN)[C@@H](O)[C@H](O)[C@H]3N)O[C@@H]2CSCCNC(=O)CCc2ccc3ccc4cccc5ccc2c3c45)[C@H](N)[C@@H](O)[C@@H]1O | 86 | 35% | inactive | 12.5 (≈ 11.6 µg/mL) | 25 (≈ 23.3 µg/mL) | 6.3 (≈ 5.86 µg/mL) | – | – | – | – | – | – | – | – | – | – | – | – | – | – | MIC (Staphylococcus aureus [6]): 12.5 µM (≈ 11.6 µg/mL); Activity [7]: 50 to 75%; Activity [8]: Non-Toxic
NC[C@@H]1O[C@H](O[C@H]2[C@@H](O)[C@H](O[C@@H]3[C@@H](O)[C@H](N)C[C@H](N)[C@H]3O[C@H]3O[C@H](CN)[C@@H](O)[C@H](O)[C@H]3N)O[C@@H]2CNC(=O)Cc2ccc3ccc4cccc5ccc2c3c45)[C@H](N)[C@@H](O)[C@@H]1O | 73 | inactive | inactive | > 25 | > 25 | > 25 | 0 | 1280 | 1200 to 1280 | – | – | – | – | – | – | – | – | – | – | – | MIC (Staphylococcus aureus [6]): > 25 µM
NC[C@@H]1O[C@H](O[C@H]2[C@@H](O)[C@H](O[C@@H]3[C@@H](O)[C@H](N)C[C@H](N)[C@H]3O[C@H]3O[C@H](CN)[C@@H](O)[C@H](O)[C@H]3N)O[C@@H]2CSCCNC(=O)Cc2ccc3ccc4cccc5ccc2c3c45)[C@H](N)[C@@H](O)[C@@H]1O | 103 | inactive | – | 12.5 (≈ 11.5 µg/mL) | 12.5 (≈ 11.5 µg/mL) | 3.2 (≈ 2.93 µg/mL) | – | 269 | 269 | 6.25 to 12.5 (≈ 5.73 to 11.5 µg/mL) | 6.25 (≈ 5.73 µg/mL) | 12.5 (≈ 11.5 µg/mL) | 25 (≈ 22.9 µg/mL) | 25 (≈ 22.9 µg/mL) | inactive | 6.25 (≈ 5.73 µg/mL) | 6.25 (≈ 5.73 µg/mL) | > 25 | 6.25 (≈ 5.73 µg/mL) | > 25 | Activity [7]: 50 to 75%; Activity [8]: Non-Toxic
NC[C@@H]1O[C@H](O[C@H]2[C@@H](O)[C@H](O[C@@H]3[C@@H](O)[C@H](N)C[C@H](N)[C@H]3O[C@H]3O[C@H](CN)[C@@H](O)[C@H](O)[C@H]3N)O[C@@H]2CSCCNC(=O)CCCc2ccc3ccc4cccc5ccc2c3c45)[C@H](N)[C@@H](O)[C@@H]1O | 92 | 20% | <=30% | – | – | – | 3 | 927 | 927 | 6.25 to 12.5 (≈ 5.9 to 11.8 µg/mL) | 6.25 (≈ 5.9 µg/mL) | 12.5 (≈ 11.8 µg/mL) | 25 (≈ 23.6 µg/mL) | 25 (≈ 23.6 µg/mL) | 50 µM (≈ 47.2 µg/mL) | 6.25 (≈ 5.9 µg/mL) | 6.25 (≈ 5.9 µg/mL) | > 25 | 6.25 (≈ 5.9 µg/mL) | > 25 | MIC (Staphylococcus aureus [22]): 12.5 µM (≈ 11.8 µg/mL); MIC (Staphylococcus aureus [23]): 12.5 µM (≈ 11.8 µg/mL)
NC[C@@H]1O[C@H](O[C@H]2[C@@H](O)[C@H](O[C@@H]3[C@@H](O)[C@H](N)C[C@H](N)[C@H]3O[C@H]3O[C@H](CN)[C@@H](O)[C@H](O)[C@H]3N)O[C@@H]2CSCCNC(=S)NCCCCCCNC(=O)CCCc2ccc3ccc4cccc5ccc2c3c45)[C@H](N)[C@@H](O)[C@@H]1O | 91 | inactive | 5 - 30% | – | – | – | 0 | 213 | 213 | 6.25 (≈ 6.89 µg/mL) | 3.13 (≈ 3.45 µg/mL) | 25 (≈ 27.6 µg/mL) | 50 (≈ 55.1 µg/mL) | 25 to 50 (≈ 27.6 to 55.1 µg/mL) | inactive | 3.13 (≈ 3.45 µg/mL) | 6.25 (≈ 6.89 µg/mL) | > 25 | 1.56 to 3.13 (≈ 1.72 to 3.45 µg/mL) | > 25 | MIC (Staphylococcus aureus [22]): 6.25 µM (≈ 6.89 µg/mL); MIC (Staphylococcus aureus [23]): 25 µM (≈ 27.6 µg/mL)
NC[C@@H]1O[C@H](O[C@H]2[C@@H](O)[C@H](O[C@@H]3[C@@H](O)[C@H](N)C[C@H](N)[C@H]3O[C@H]3O[C@H](CN)[C@@H](O)[C@H](O)[C@H]3N)O[C@@H]2CNC(=O)CCCc2ccc3ccc4cccc5ccc2c3c45)[C@H](N)[C@@H](O)[C@@H]1O | 103 | 23% | 0% | – | – | – | 0 | – | – | 12.5 (≈ 11 µg/mL) | 12.5 (≈ 11 µg/mL) | 12.5 (≈ 11 µg/mL) | 25 (≈ 22.1 µg/mL) | 25 (≈ 22.1 µg/mL) | 25 µM (≈ 22.1 µg/mL) | 12.5 (≈ 11 µg/mL) | 12.5 (≈ 11 µg/mL) | > 25 | 12.5 (≈ 11 µg/mL) | > 25 | MIC (Staphylococcus aureus [22]): 12.5 µM (≈ 11 µg/mL); MIC (Staphylococcus aureus [23]): 12.5 µM (≈ 11 µg/mL)
